Test results published in ChEMBL document CHEMBL4406830, “Galloyl esters of trans-stilbenes are inhibitors of FASN with anticancer activity on non-small cell lung cancer cells” (Eur J Med Chem, 2019).
Converted amounts (≈) assume the structure as drawn.

Columns and labels:
NCI-H1703 [1] = assay: Antiproliferative activity against human NCI-H1703 cells expressing FASN assessed as growth inhibition at 25 uM after 72 hrs by MTS assay relative to control; type: functional; details: NCI-H1703, 72 h
Outline: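 H1703 cells were treated with a single 25 µM concentration for 72 h. Viability was measured by MTS at 490 nm, with 0.1% DMSO and media-only correction, relative to untreated control. Mean ± SD of n = 3 independent determinations, unpaired t test against control.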

NCI-H1299 = assay: Antiproliferative activity against human NCI-H1299 cells expressing FASN assessed as reduction in cell viability after 72 hrs by MTS assay; type: functional, cell-based; details: NCI-H1299, 72 h
Outline: (§1)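 ATCC-sourced cells. H1299, H1650, H1703 and PC-9 were grown in RPMI 1640 with 10% FBS. A549 was grown in high-glucose DMEM with 10% FBS and 1 mM pyruvate. SAEC was grown in BEGM. Cells were seeded at 3 × 10^3 per well (H1650 3.5 × 10^3) and left to attach overnight. Serial dilutions from DMSO stocks were added, 0.1% DMSO final, for 72 h at 37 °C, 5% CO2. Medium was replaced, MTS added, and A490 read after 2 h. IC50 was taken from % viability versus log concentration, 3 experiments.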

[2] = Kinetic solubility of the compound in universal buffer at pH 7.4 measured at 25 degC after 24 hrs by UV/Visible spectroscopic analysis; type: physicochemical; details: read-out: Kinetic_solubility
NCI-H1650 = assay: Antiproliferative activity against human NCI-H1650 cells expressing FASN assessed as reduction in cell viability after 72 hrs by MTS assay; type: functional, cell-based; details: NCI-H1650, 72 h; outline: as §1
NCI-H1703 [3] = assay: Antiproliferative activity against human NCI-H1703 cells expressing FASN assessed as reduction in cell viability after 72 hrs by MTS assay; type: functional, cell-based; details: NCI-H1703, 72 h; outline: as §1

Row | SMILES | IC50 (NCI-H1299) [µM] | solubility kinetic at 24 h [2] [µM] | IC50 (NCI-H1650) [µM] | IC50 (NCI-H1703 [3]) [µM] | inhibition at 25 µM (NCI-H1703 [1]) [%]
1 | O=C(Oc1ccc(-c2cccc3ccccc23)cc1)c1cc(O)c(O)c(O)c1 | – | – | – | – | < 50
2 | COc1cc(C(=O)Oc2ccc(/C=C/c3ccccc3)cc2)cc(OC)c1OC | – | – | – | – | < 50
3 | O=C(Oc1cccc(/C=C/c2ccccc2)c1)c1cc(O)c(O)c(O)c1 | – | – | – | – | < 50
4 | O=C(Oc1ccc(/C=C/c2cccc(OC(=O)c3ccc(O)c(O)c3)c2)cc1)c1ccc(O)c(O)c1 | 11 | – | 14.1 | 8.9 | > 50
5 | O=C(Oc1ccc(/C=C/c2cccc(OC(=O)c3ccc(O)cc3)c2)cc1)c1ccc(O)cc1 | 37.2 | – | 40.2 | 17.2 | > 50
6 | COc1cc(C(=O)Oc2ccc(Cc3ccc(OC(=O)c4cc(OC)c(OC)c(OC)c4)cc3)cc2)cc(OC)c1OC | – | – | – | – | < 50

Now from value to compound, other results behind:

Row | IC50 (NCI-H1299) [µM] | solubility kinetic at 24 h [2] [µM] | IC50 (NCI-H1650) [µM] | IC50 (NCI-H1703 [3]) [µM] | SMILES | inhibition at 25 µM (NCI-H1703 [1]) [%]
7 | 4.2 | 0.4 (≈ 0.196 µg/mL) | 7.4 | 5.8 | O=C(Oc1ccc(-c2ccc(OC(=O)c3cc(O)c(O)c(O)c3)cc2)cc1)c1cc(O)c(O)c(O)c1 | –
8 | 25.9 | – | 122 | 39.3 | O=C(Oc1ccccc1Cc1ccccc1OC(=O)c1cc(O)c(O)c(O)c1)c1cc(O)c(O)c(O)c1 | > 50
9 | 10.2 | – | 36 | 6.5 | O=C(Oc1cccc2c1CCCC2OC(=O)c1cc(O)c(O)c(O)c1)c1cc(O)c(O)c(O)c1 (configuration not stated) | > 50
10 | 8.6 | – | 49.7 | 6.2 | O=C(Oc1ccc(Cc2ccc(OC(=O)c3cc(O)c(O)c(O)c3)cc2)cc1)c1cc(O)c(O)c(O)c1 | > 50
11 | 8.5 | – | 16 | 11.2 | O=C(Oc1ccc(/C=C/c2ccccc2)cc1)c1cc(O)c(O)c(O)c1 | > 50
